Experimental data from ChEMBL document CHEMBL1125403, “Hybrid cholecystokinin-A antagonists based on molecular modeling of lorglumide and L-364,718” (J Med Chem, 1992).

The compounds below were run against T1, Cholecystokinin receptor type A (Rattus norvegicus, UniProt P30551) (assay: Inhibition of [3H]L-364718 binding to cholecystokinin type A receptor in rat pancreas membranes).
T1 sequence (P30551 whole entry): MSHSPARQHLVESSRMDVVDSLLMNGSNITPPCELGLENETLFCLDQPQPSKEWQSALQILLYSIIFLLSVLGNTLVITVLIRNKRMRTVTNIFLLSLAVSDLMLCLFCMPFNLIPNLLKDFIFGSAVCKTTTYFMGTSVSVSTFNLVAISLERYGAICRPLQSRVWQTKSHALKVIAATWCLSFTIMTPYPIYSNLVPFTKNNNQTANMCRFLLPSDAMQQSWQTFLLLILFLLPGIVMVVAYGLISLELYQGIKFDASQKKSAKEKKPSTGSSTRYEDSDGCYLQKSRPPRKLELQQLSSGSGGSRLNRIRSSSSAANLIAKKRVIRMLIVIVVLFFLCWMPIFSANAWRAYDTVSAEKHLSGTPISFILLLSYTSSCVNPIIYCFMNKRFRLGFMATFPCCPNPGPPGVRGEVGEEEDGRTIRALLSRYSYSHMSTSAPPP
Assay type: cell membranes, Membrane
Summary of the method: (§1)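 Male Wistar rat pancreas membranes, homogenized in 10 mM Hepes pH 7.4/5 mM MgCl2/130 mM NaCl, stored at -80 °C. GF/B filtration, scintillation counting. Nonspecific binding with 10 μM lorglumide. IC50 from pseudo-Hill plots, Ki by Cheng-Prusoff. Mean ± SEM of three experiments.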

SMILES	Ki
CCCCCN(CCCCC)C(=O)[C@@H](CCC(=O)O)NC(=O)c1ccc(Cl)c(Cl)c1	49 nM
O=C(NCC=C(c1ccccc1)c1ccccc1)c1cccc2ccccc12	1000 nM
O=C(NCC=C(c1ccccc1)c1ccccc1)c1ccc2ccccc2c1	450 nM

Now from value to compound:

Ki	SMILES
400 nM	O=C(NCC=C(c1ccccc1)c1ccccc1)c1ccc(Cl)c(Cl)c1
> 2000 nM	O=C(NCC=C(c1ccccc1)c1ccccc1)c1ccc(Cl)cc1
800 nM	Cc1cccc(NC(=O)NCC=C(c2ccccc2)c2ccccc2)c1
90 nM	O=C(NCC=C(c1ccccc1)c1ccccc1)Nc1ccc(Cl)cc1
> 4000 nM	O=C(NCC=C1c2ccccc2CCc2ccccc21)Nc1ccc(Cl)cc1

What follows are compounds tested against T1, Cholecystokinin receptor type A (assay: Displacement of [3H]L-364718 from Cholecystokinin type A receptor of rat pancreatic membranes).
Assay type: cell membranes, Membrane
Summary of the method: as §1

SMILES	Ki
O=C(NCC=C(c1ccccc1)c1ccccc1)c1cc2cccc3c2n1CCC3	> 2000 nM
O=C(NCC=C(c1ccccc1)c1ccccc1)c1cnc2ccccc2c1	> 2000 nM
O=C(NCC=C(c1ccccc1)c1ccccc1)c1ccc2ccccc2n1	470 nM
O=C(NCC=C(c1ccccc1)c1ccccc1)c1ccnc2ccccc12	> 2000 nM
COc1ccc(C(=CCNC(=O)c2cc3ccccc3[nH]2)c2ccc(OC)cc2)cc1	> 4000 nM

Other lines, results leading:

Ki	SMILES
200 nM	CCCCCC(=CCNC(=O)Nc1ccc(Cl)cc1)CCCCC
> 4000 nM	O=C(NC/C=C/c1ccccc1)Nc1ccc(Cl)cc1
400 nM	O=C(NCCC=C(c1ccccc1)c1ccccc1)Nc1ccc(Cl)cc1
340 nM	O=C(NCC=C(c1ccccc1)c1ccccc1)c1cc2ccccc2[nH]1

These compounds were tested against T1, Cholecystokinin receptor type A (assay: Compound was evaluated for its ability to inhibit [3H]L-364718 binding Cholecystokinin type A receptor in rat pancreas membranes).
Assay type: cell membranes, Membrane
Summary of the method: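 Male Wistar rat pancreas membranes, homogenized in 10 mM Hepes pH 7.4/5 mM MgCl2/130 mM NaCl, stored at -80 °C. […] GF/B filtration, scintillation counting. Nonspecific binding with 10 μM lorglumide. IC50 from pseudo-Hill plots, Ki by Cheng-Prusoff. Mean ± SEM of three experiments.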

Ki	SMILES
> 2000 nM	O=C(NCCC=C(c1ccccc1)c1ccccc1)c1cc2ccccc2[nH]1
